Source: ChEMBL document CHEMBL3297714, “Gigantol, a bibenzyl from Dendrobium draconis, inhibits the migratory behavior of non-small cell lung cancer cells” (J Nat Prod, 2014)
pIC50: −log10 of the molar value. The source made the active and inactive calls. The calls are words filed in the database; no cut-off is given here.

Assays:
NCI-H460 [1] = assay: Cytotoxicity against human NCI-H460 cells assessed as cell viability at 0 to 20 uM for 12 to 72 hrs by MTT assay; type: functional, cell-based
Summary of the method: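 MTT was added for 4 h at 37 °C, formazan was dissolved in DMSO and read at 570. Viability is given as % of untreated cells. Mean ± SD, n = 4.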

NCI-H460 [2] = assay: Inhibition of human NCI-H460 cells invasion at 0 to 20 uM by transwell assay; type: functional, cell-based; conditions: TDE = time-dependent effect
Summary of the method: (§1)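 Matrigel-coated Transwell inserts (8 μm pore) were seeded with H460 cells at 1.5 × 10^5/well in RPMI with 0.1% FBS plus compound (0−20 μM), with 10% FBS RPMI in the lower chamber, for 24 or 48 h. Cells that invaded the underside were stained with 10 μg/mL Hoechst 33342 for 30 min and counted per field by fluorescence microscopy. n = 4.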

NCI-H460 [3] = assay: Inhibition of human NCI-H460 cells migration at 20 uM after 24 hrs by wound healing assay; type: functional; conditions: NCI-H460, 24 h
Summary of the method: (§2)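 H460 cells were seeded at 2.5 × 10^5/well and grown to a monolayer, then scratched with a 1 mm tip and washed with PBS. They were kept in serum-free RPMI with 0−20 μM for 24 h, or ± 20 μM for 24, 48 and 72 h. The wound was photographed, and migration was calculated as the change in wound space divided by that of control. Mean ± SD, n = 4.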

NCI-H460 [4] = assay: Inhibition of human NCI-H460 cells migration at 10 uM after 24 hrs by wound healing assay; type: functional; conditions: NCI-H460, 24 h; summary of the method: as §2
NCI-H460 [5] = assay: Inhibition of human NCI-H460 cells migration transfected with Cav-1 shRNA at 20 uM after 24 hrs by wound healing assay; type: functional, cell-based
Summary of the method: (§3)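 H460 cells were stably transfected (Lipofectamine 2000) with Cav-1 expression, Cav-1 shRNA or control plasmid, selected with antibiotic for 30 days and pooled, then passaged twice without G418. Confluent monolayers were scratched with a 1 mm tip and treated with 20 μM for 24 h. Wound-space change was expressed relative to untreated cells. n = 4.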

NCI-H460 [6] = assay: Cytotoxicity against human NCI-H460 cells assessed as cell viability at 50 uM for 24 hrs by MTT assay; type: functional; conditions: NCI-H460, 24 h, read-out: Activity
Summary of the method: (§4)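 MTT was given for 4 h at 37 °C, formazan was solubilized in DMSO and absorbance taken at 570. Viability is % of untreated control. IC50 came from four independent experiments. n = 4.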

NCI-H460 [7] = assay: Inhibition of human NCI-H460 cells migration at 20 uM by wound healing assay; type: functional, cell-based; conditions: TDE = time-dependent effect; summary of the method: as §2
NCI-H460 [8] = assay: Effect on Fak expression in human NCI-H460 cells at 0 to 20 uM for 24 hrs by Western blot analysis; type: functional, cell-based
Summary of the method: (§5)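 H460 cells were seeded at 5 × 10^5/well, left overnight, then exposed to 0−20 μM for 24 h. Lysis used Tris-HCl pH 7.5 buffer with Triton X-100, vanadate, NaF, PMSF and protease inhibitors, 40 min on ice. 60 μg protein per lane was run on 10% SDS-PAGE and blotted to nitrocellulose. Primary antibody overnight at 4 °C, then HRP secondary. Chemiluminescence, densitometry, β-actin loading control.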

NCI-H460 [9] = assay: Decrease in Cdc42 expression in human NCI-H460 cells at 0 to 20 uM for 24 hrs by Western blot analysis; type: functional, cell-based; summary of the method: as §5
NCI-H460 [10] = assay: Inhibition of human NCI-H460 cells invasion after 24 hrs by transwell assay; type: functional, cell-based; summary of the method: as §1
NCI-H460 [11] = assay: Inhibition of human NCI-H460 cells migration at 5 uM after 24 hrs by Boyden chamber assay relative to control; type: functional
Summary of the method: (§6)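 For the Boyden chamber, H460 cells at 5 × 10^4/well were placed on the upper side of an 8 μm Transwell filter in RPMI with 0.1% FBS plus compound (0−20 μM) for 24 h, with 10% FBS below. Non-migrated cells were swabbed off, and underside cells were stained with 10 μg/mL Hoechst 33342 for 30 min and counted per field. n = 4.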

NCI-H460 [12] = assay: Cytotoxicity against human NCI-H460 cells assessed as cell viability for 24 hrs by MTT assay; type: functional, cell-based; conditions: NCI-H460, 24 h; summary of the method: as §4
NCI-H460 [13] = assay: Inhibition of human NCI-H460 cells migration at 20 uM after 24 hrs by Boyden chamber assay relative to control; type: functional; summary of the method: as §6
[14] = target: RAC-alpha serine/threonine-protein kinase (Homo sapiens) (UniProt P31749); assay: Inhibition of Akt phosphorylation at Ser473 in human NCI-H460 cells at 0 to 20 uM for 24 hrs by Western blot analysis; type: cell-based; summary of the method: as §5
Chain of RAC-alpha serine/threonine-protein kinase (Homo sapiens) (P31749 whole entry): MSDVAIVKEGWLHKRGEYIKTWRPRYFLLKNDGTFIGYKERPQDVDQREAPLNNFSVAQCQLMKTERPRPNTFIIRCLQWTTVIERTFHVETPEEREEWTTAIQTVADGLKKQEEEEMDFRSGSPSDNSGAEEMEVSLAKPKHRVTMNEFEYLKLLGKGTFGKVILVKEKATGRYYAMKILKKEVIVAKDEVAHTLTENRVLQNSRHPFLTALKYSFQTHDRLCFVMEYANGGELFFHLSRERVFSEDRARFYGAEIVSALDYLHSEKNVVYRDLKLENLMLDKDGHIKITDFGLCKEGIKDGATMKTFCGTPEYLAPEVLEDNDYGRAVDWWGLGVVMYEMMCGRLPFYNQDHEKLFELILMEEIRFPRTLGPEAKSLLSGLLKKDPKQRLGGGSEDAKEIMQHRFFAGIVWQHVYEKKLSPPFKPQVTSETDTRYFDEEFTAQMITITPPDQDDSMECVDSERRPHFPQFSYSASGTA

NCI-H460 [15] = assay: Inhibition of human NCI-H460 cells migration at 10 uM after 24 hrs by Boyden chamber assay relative to control; type: functional; summary of the method: as §6
NCI-H460 [16] = assay: Inhibition of human NCI-H460 cells migration at 5 uM after 24 hrs by wound healing assay; type: functional; conditions: NCI-H460, 24 h; summary of the method: as §2
NCI-H460 [17] = assay: Decrease in filopodia protrussions in human NCI-H460 cells at 10 to 20 uM for 24 hrs by phalloidin staining based fluorescence microscopic analysis; type: functional, cell-based
Summary of the method: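 H460 cells were seeded at 5 × 10^4/well and treated 24 h (0−20 μM). Cells were fixed in 4% paraformaldehyde, permeabilized with 0.1% Triton X-100 and blocked with 0.2% BSA, then stained with rhodamine-phalloidin (1:100, 15 min) or Hoechst 33342. Filopodia per cell were counted by fluorescence microscopy relative to untreated cells.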

NCI-H460 [18] = assay: Decrease in Cav-1 expression in human NCI-H460 cells at 0 to 20 uM for 24 hrs by Western blot analysis; type: functional, cell-based; summary of the method: as §5
NCI-H460 [19] = assay: Induction of apoptosis in human NCI-H460 cells at 50 to 100 uM for 24 hrs by Hoechst-[…]/PI staining based fluorescence microscopic analysis; type: functional, cell-based
Summary of the method: (§7)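 They were stained with 10 μg/mL Hoechst 33342 plus 5 μg/mL propidium iodide for 30 min. Apoptotic (Hoechst-condensed) and necrotic (PI-positive) cells were scored by fluorescence microscopy as % versus untreated control.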

NCI-H460 [20] = assay: Effect on unphosphorylated Akt level in human NCI-H460 cells at 0 to 20 uM for 24 hrs by Western blot analysis; type: functional, cell-based; summary of the method: as §5
NCI-H292 = assay: Inhibition of human NCI-H292 cells migration at 0 to 20 uM after 24 hrs by wound healing assay; type: functional, cell-based
Summary of the method: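 NCI-H292 cells in RPMI-1640 with 10% FBS were grown to a confluent monolayer and scratched with a 1 mm tip. They were incubated in serum-free RPMI with 0−20 μM for 24 h. The change in wound space was measured from photographs relative to untreated cells.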

NCI-H460 [21] = assay: Cytotoxicity against human NCI-H460 cells assessed as cell viability at 500 uM for 24 hrs by MTT assay; type: functional; conditions: NCI-H460, 24 h, read-out: Activity; summary of the method: as §4
NCI-H460 [22] = assay: Inhibition of human NCI-H460 cells migration overexpressing Cav-1 at 20 uM after 24 hrs by wound healing assay; type: functional, cell-based; summary of the method: as §3
NCI-H460 [23] = assay: Inhibition of human NCI-H460 cells migration after 24 to 72 hrs by wound healing assay; type: functional, cell-based; summary of the method: as §2
NCI-H460 [24] = assay: Cytotoxicity against human NCI-H460 cells assessed as cell viability at 100 uM for 24 hrs by MTT assay; type: functional; conditions: NCI-H460, 24 h, read-out: Activity; summary of the method: as §4
NCI-H460 [25] = assay: Cytotoxicity against human NCI-H460 cells assessed as cell viability at < 20 uM for 24 hrs by MTT assay; type: functional, cell-based; summary of the method: as §4
NCI-H460 [26] = assay: Induction of necrosis in human NCI-H460 cells at 50 to 100 uM for 24 hrs by Hoechst-[…]/PI staining based fluorescence microscopic analysis; type: functional, cell-based; summary of the method: as §7
HaCaT = assay: Cytotoxicity against human HaCaT cells assessed as cell migration at 0 to 20 uM after 24 hrs by wound healing assay; type: cell-based
Summary of the method: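 HaCat keratinocytes grown in DMEM with 10% FBS, 2 mM L-glutamine and penicillin/streptomycin. A confluent monolayer was scratched with a 1 mm tip, washed with PBS, and kept in serum-free medium with compound (0−20 μM) for 24 h. The wound was photographed, and the change in wound space was expressed relative to untreated cells.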

[27] = target: Focal adhesion kinase 1 (Homo sapiens) (UniProt Q05397); assay: Inhibition of Fak phosphorylation at Tyr397 in human NCI-H460 cells at 0 to 20 uM for 24 hrs by Western blot analysis; type: cell-based; summary of the method: as §5
Chain of Focal adhesion kinase 1 (Homo sapiens) (Q05397 2-1052 limits assumed): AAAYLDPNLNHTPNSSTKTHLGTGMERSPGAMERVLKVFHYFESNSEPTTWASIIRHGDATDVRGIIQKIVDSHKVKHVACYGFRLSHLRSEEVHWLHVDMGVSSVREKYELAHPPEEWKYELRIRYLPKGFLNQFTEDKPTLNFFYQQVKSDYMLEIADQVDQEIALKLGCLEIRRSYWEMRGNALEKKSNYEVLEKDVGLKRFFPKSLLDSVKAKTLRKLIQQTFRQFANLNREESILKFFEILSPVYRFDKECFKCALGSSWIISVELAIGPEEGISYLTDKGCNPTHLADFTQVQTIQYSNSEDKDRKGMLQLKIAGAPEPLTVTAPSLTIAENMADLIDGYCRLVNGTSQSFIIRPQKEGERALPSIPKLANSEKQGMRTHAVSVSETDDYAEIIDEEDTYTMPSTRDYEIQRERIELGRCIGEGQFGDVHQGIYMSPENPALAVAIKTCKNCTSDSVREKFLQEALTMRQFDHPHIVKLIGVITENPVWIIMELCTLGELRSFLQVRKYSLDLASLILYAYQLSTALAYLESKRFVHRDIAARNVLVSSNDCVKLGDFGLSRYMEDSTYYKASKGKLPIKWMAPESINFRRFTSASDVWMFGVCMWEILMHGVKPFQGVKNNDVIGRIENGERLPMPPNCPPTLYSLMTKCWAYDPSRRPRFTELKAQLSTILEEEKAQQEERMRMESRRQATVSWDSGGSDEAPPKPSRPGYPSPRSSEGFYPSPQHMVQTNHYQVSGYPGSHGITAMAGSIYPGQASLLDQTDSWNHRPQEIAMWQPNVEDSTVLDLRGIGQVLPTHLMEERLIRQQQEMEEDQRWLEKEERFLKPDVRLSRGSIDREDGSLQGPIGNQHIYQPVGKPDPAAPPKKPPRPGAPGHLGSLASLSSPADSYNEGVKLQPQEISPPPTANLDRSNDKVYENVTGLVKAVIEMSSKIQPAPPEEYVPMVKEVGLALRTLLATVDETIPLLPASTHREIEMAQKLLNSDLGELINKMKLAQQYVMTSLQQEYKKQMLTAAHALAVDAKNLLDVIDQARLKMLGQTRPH

## COc1cc(O)cc(CCc2ccc(O)c(OC)c2)c1 [GIGANTOL]
NCI-H460 [1]
  Activity: inactive
NCI-H460 [2]
  inhibition: tde
NCI-H460 [3]
  inhibition at 20 µM: 70%
NCI-H460 [4]
  inhibition at 10 µM: 50%
NCI-H460 [5]
  inhibition: Active
NCI-H460 [6]
  viability at 50 µM: 83%
NCI-H460 [7]
  inhibition: tde
NCI-H460 [8]
  Activity: inactive
NCI-H460 [9]
  inhibition: Active
NCI-H460 [10]
  inhibition: Dose-dependent effect
NCI-H460 [11]
  fold change (FC): 0.7
NCI-H460 [12]
  pIC50: 3.61
NCI-H460 [13]
  fold change (FC): 0.3
[14]
  inhibition: Active
NCI-H460 [15]
  fold change (FC): 0.4
NCI-H460 [16]
  inhibition at 5 µM: 30%
NCI-H460 [17]
  inhibition: Active
NCI-H460 [18]
  inhibition: Active
NCI-H460 [19]
  Activity: Active
NCI-H460 [20]
  Activity: inactive
NCI-H292
  inhibition: Active
NCI-H460 [21]
  viability at 500 µM: 20%
NCI-H460 [22]
  inhibition: Active
NCI-H460 [23]
  inhibition: Dose-dependent effect
NCI-H460 [24]
  viability at 100 µM: 80%
NCI-H460 [25]
  Activity: inactive
NCI-H460 [26]
  Activity: inactive
HaCaT
  Activity: Non-toxic
[27]
  Activity: inactive
